This is an account of results in ChEMBL document CHEMBL4602725 (J Med Chem, 2020).

For test [1], the species on record is Homo sapiens. In words: Selectivity index, ratio of IC50 for inhibition of human recombinant HDAC7 to IC50 for inhibition of human recombinant HDAC1. In a few lines: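 HDAC7 arm: 5 ng/mL recombinant human HDAC7 pre-incubated 15 min with inhibitor, then Ac-Leu-Gly-Lys(trifluoroAc)-AMC (20 µM) for 60 min at 37°C. Developer was trypsin with 10 μM SAHA, 15 min; fluorescence 350/460 nm. HDAC1 was run with 30 min pre-incubation, 12 µM Ac-Leu-Gly-Lys(Ac)-AMC, 90 min. Ratio of the HDAC7 IC50 to the HDAC1 IC50.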

For another test, the target named is Histone deacetylase 3 (Homo sapiens, UniProt O15379). In words: Inhibition of human recombinant HDAC3 pre-incubated for 30 mins before Ac-Leu- Gly-Lys(Ac)-AMC substrate addition and measured after 90 mins by fluorescence based assay.
In test [2] the target is T1, Histone deacetylase 1 (Homo sapiens, UniProt Q13547). The test is described as follows: Inhibition of human recombinant HDAC1 pre-incubated for 30 mins before Ac-Leu- Gly-Lys(Ac)-AMC substrate addition and measured after 90 mins by fluorescence based assay.
The species entered for test [3] is Homo sapiens. In words: Selectivity index, ratio of IC50 for inhibition of human recombinant HDAC8 to IC50 for inhibition of human recombinant HDAC1.
The species named for test [4] is Homo sapiens. In words: Selectivity index, ratio of IC50 for inhibition of human recombinant HDAC2 to IC50 for inhibition of human recombinant HDAC1.
For the next test, the target named is T2, Histone deacetylase 8 (Homo sapiens, UniProt Q9BY41).
T2 sequence (Q9BY41 whole entry): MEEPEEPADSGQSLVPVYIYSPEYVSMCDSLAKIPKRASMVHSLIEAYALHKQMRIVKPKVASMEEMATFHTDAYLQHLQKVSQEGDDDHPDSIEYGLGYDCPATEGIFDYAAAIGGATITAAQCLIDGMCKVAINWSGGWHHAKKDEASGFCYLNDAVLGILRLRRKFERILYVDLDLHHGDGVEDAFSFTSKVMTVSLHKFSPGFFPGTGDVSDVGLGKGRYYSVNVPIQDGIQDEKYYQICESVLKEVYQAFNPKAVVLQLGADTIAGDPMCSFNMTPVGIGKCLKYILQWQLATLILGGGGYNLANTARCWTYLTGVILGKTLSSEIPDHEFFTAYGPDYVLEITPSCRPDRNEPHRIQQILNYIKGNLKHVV
In words: Inhibition of human recombinant HDAC8 pre-incubated for 30 mins before Ac-Leu- Gly-Lys(Ac)-AMC substrate addition and measured after 90 mins by fluorescence based assay.

The species entered for test [5] is Homo sapiens. In words: Selectivity index, ratio of IC50 for inhibition of human recombinant HDAC3 to IC50 for inhibition of human recombinant HDAC1.
For a further test, the target named is Histone deacetylase 2 (Homo sapiens, UniProt Q92769). In words: Inhibition of human recombinant HDAC2 pre-incubated for 30 mins before Ac-Leu- Gly-Lys(Ac)-AMC substrate addition and measured after 90 mins by fluorescence based assay.
The next test deals with T3, Histone deacetylase 7 (Homo sapiens, UniProt Q8WUI4).
T3 sequence (Q8WUI4 whole entry): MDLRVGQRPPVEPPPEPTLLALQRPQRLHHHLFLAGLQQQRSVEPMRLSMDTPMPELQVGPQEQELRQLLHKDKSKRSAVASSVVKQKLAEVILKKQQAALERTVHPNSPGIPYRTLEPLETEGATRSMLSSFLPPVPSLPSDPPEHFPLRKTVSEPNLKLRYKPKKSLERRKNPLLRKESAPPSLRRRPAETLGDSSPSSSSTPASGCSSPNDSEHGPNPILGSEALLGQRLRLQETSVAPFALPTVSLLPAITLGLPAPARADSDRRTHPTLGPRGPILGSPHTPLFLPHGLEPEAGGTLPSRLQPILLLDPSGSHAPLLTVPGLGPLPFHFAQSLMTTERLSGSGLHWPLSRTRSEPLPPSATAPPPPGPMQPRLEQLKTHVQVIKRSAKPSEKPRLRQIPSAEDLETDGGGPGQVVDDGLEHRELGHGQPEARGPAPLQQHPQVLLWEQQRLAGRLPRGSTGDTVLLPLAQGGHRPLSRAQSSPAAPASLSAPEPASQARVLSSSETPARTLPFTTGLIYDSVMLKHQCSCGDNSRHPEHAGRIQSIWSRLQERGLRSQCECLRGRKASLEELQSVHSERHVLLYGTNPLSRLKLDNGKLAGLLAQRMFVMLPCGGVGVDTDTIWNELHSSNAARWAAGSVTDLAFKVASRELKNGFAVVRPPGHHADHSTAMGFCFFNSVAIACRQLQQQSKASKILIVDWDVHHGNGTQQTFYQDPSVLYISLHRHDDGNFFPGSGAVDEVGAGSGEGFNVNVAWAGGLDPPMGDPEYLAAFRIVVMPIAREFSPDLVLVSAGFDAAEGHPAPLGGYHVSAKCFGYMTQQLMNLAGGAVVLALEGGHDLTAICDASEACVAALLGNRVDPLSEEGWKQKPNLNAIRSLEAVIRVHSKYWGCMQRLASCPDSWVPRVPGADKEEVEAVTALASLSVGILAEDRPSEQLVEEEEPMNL
The test is described as follows: Inhibition of human recombinant HDAC7 pre-incubated for 15 mins before Ac-Leu-Gly-Lys(trifluroAc)-AMC substrate addition and measured after 60 mins by fluorescence based assay.

For test [6], the system named is HT-29. The test is described as follows: Cytotoxicity against human HT-29 cells assessed as increase in intracellular caspase 3/7 release incubated for 72 hrs by Caspase-Glo 3/7 assay. To be noted: HT-29, 72 h.
Test [7] concerns NFF. The test is described as follows: Cytotoxicity against human NFF cells assessed as reduction in cell viability incubated for 72 hrs by MTT assay.
For test [8], the system named is A549. The test is described as follows: Cytotoxicity against human A549 cells assessed as reduction in cell viability incubated for 72 hrs by MTT assay. Conditions: A549, 72 h. On the technique in general: Tetrazolium dyes change colour on reduction, which living cells bring about.
Test [9] relates to A549. The test is described as follows: Cytotoxicity against human A549 cells assessed as increase in intracellular caspase 3/7 release incubated for 72 hrs by Caspase-Glo 3/7 assay. Conditions: A549, 72 h.
Test [10] deals with HeLa. In words: Cytotoxicity against human HeLa cells assessed as increase in intracellular caspase 3/7 release incubated for 72 hrs by Caspase-Glo 3/7 assay.
Test [11] deals with NFF. The test is described as follows: Cytotoxicity against human NFF cells assessed as increase in intracellular caspase 3/7 release incubated for 72 hrs by Caspase-Glo 3/7 assay.
The subject of test [12] is MDA-MB-231. In words: Cytotoxicity against human MDA-MB-231 cells assessed as reduction in cell viability incubated for 72 hrs by MTT assay. To be noted: MDA-MB-231, 72 h.
Test [13] deals with HT-29. In words: Cytotoxicity against human HT-29 cells assessed as reduction in cell viability incubated for 72 hrs by MTT assay. To be noted: HT-29, 72 h.
For test [14], the system named is MDA-MB-231. In words: Cytotoxicity against human MDA-MB-231 cells assessed as increase in intracellular caspase 3/7 release incubated for 72 hrs by Caspase-Glo 3/7 assay. To be noted: MDA-MB-231, 72 h.
For test [15], the system named is MM96L. In words: Cytotoxicity against human MM96L cells assessed as increase in intracellular caspase 3/7 release incubated for 72 hrs by Caspase-Glo 3/7 assay.
Test [16] relates to HeLa. In words: Cytotoxicity against human HeLa cells assessed as reduction in cell viability incubated for 72 hrs by MTT assay.
The target of test [17] is T1, Histone deacetylase 1. In words: Inhibition of HDAC1 in human MM96L cells assessed as activation of histone H4 acetylation at Lys5, Lys8, Lys12 and Lys16 residues by Western blot analysis. The test is classed as cell-based. A general note: Immunoblotting shows a protein as a band on a membrane.
Test [18] relates to MM96L. In words: Cytotoxicity against human MM96L cells assessed as reduction in cell viability incubated for 72 hrs by MTT assay.

T1 sequence (Q13547 whole entry): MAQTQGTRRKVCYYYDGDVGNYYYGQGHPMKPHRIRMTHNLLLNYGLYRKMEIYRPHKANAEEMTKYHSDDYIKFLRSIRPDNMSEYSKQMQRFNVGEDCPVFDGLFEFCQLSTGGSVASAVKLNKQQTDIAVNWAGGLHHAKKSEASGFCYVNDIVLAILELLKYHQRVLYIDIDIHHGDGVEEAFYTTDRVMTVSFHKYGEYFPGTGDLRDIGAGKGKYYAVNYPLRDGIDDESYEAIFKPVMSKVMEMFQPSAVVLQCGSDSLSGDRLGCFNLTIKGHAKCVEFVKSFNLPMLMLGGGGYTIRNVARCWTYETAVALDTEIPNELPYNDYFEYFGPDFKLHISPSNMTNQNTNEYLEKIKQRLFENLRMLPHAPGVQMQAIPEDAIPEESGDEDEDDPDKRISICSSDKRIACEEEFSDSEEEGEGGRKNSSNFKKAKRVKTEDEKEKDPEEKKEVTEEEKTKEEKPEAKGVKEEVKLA
Histone deacetylase 3, sequence (O15379 whole entry): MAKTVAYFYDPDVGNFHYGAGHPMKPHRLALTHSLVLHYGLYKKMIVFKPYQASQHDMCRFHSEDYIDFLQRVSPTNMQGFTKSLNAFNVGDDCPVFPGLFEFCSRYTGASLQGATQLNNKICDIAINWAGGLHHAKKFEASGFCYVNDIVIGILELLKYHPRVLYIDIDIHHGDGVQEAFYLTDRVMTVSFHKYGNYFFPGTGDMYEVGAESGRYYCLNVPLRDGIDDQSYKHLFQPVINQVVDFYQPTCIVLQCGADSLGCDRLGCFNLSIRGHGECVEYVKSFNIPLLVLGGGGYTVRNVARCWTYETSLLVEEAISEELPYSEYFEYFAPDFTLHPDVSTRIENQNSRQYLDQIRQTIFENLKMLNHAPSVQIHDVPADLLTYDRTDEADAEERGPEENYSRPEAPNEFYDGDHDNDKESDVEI
Histone deacetylase 2, sequence (Q92769 whole entry): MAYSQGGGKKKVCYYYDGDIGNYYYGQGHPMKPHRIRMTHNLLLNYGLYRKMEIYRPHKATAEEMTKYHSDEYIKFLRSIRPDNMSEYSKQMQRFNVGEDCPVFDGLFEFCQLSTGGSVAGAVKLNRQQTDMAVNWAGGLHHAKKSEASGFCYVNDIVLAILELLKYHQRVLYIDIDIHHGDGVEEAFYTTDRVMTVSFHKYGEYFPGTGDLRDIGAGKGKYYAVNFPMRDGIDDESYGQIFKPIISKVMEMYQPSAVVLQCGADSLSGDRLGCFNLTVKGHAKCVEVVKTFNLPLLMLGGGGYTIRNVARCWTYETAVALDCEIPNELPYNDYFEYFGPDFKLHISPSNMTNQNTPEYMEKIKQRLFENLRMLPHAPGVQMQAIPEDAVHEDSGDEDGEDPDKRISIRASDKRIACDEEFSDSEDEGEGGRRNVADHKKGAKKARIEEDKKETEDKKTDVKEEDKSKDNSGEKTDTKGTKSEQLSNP

Turning to `CN(C)c1ccc(C2(C(=O)Nc3ccc(C(=O)NO)cc3)CCCC2)cc1`, the Ratio IC50 was 140 to 600 in the test listed under Homo sapiens [1], 14 to 61 in the test filed under Homo sapiens [3], 5 to 12 in the test filed under Homo sapiens [4] and 2 to 3 in the test listed under Homo sapiens [5]. For the same compound, the IC50 (as a rule, the concentration at which inhibition is half-maximal) at Histone deacetylase 3 amounted to 9 nM; at Histone deacetylase 1 [2], 4 nM; on Histone deacetylase 8 it was 89 nM; at Histone deacetylase 2, 49 nM; at Histone deacetylase 7, 2500 nM.

For `O=C(NO)c1ccc(NC(=O)C2(c3ccc4ccccc4c3)CCOCC2)cc1`, the concentration giving a half-maximal response (EC50) (usually the concentration giving half of the maximal effect) in the test on HT-29 [6] came to 200 nM; with A549 [9], 2600 nM; with HeLa [10], 700 nM; in the test on NFF [11] it was 4300 nM; in the test with MDA-MB-231 [14] it was 300 nM; in the test with MM96L [15] it was 60 nM. In addition, the IC50 in the test with NFF [7] was found to be 400 nM; in the test on A549 [8] it was 100 nM; at Histone deacetylase 3 it was 2 nM; in the test on MDA-MB-231 [12], 100 nM; with HT-29 [13] it was 40 nM; at Histone deacetylase 8, 44 nM. Moreover, the results for the IC50 on Histone deacetylase 2, in the test with HeLa [16] and in the test with MM96L [18] were 8 nM, 30 nM and 20 nM, respectively. The inhibition entry on Histone deacetylase 1 [17] was “Dose-dependent effect”.

For the compound `CC(C)C(C(=O)Nc1ccc(C(=O)NO)cc1)c1ccccc1` (racemic), the EC50 with HT-29 [6] is 1700 nM; in the test on A549 [9], 15600 nM; in the test with HeLa [10], 8100 nM; in the test with NFF [11] it was 24300 nM; with MDA-MB-231 [14] it was 2400 nM; with MM96L [15] it was 900 nM. Moreover, the IC50 in the test on NFF [7] amounted to 500 nM; in the test with A549 [8] it was 1500 nM; with MDA-MB-231 [12] it was 1500 nM; in the test on HT-29 [13] it was 600 nM; in the test with HeLa [16], 700 nM; with MM96L [18] it was 300 nM.
